Values after ≈ are worked out from the molar mass of the structure shown. “Also recorded” adds a separate entry of the source. Non-standard residues stand in square brackets, D forms with d. Residues, ends and D or L forms follow the SMILES beside them. Dip = N[C@H](C(=O)O)C(c1ccccc1)c1ccccc1
Tests used:
[1] = tested on: human red blood cells (hRBC); assay: Hemolytic activity; type: cell-based; details: concentration at which 50% hemolysis was observed
[2] = tested on: MRSA (ATCC BAA-1556); type: cell-based, Methicillin-resistant staphylococcus aureus
[3] = tested on: E. coli (ATCC BAA-2452); type: cell-based, Escherichia coli
[4] = tested on: A. fumigatus (Af-293); assay: microbe, parasite or virus in culture; type: cell-based, Aspergillus fumigatus
[5] = tested on: C. albicans (ATCC 60193); assay: microbe, parasite or virus in culture; type: cell-based; details: ATCC 60193
[6] = tested on: MRSA (ATCC BAA-1556) biofilm; assay: Antibiofilm activity, XTT assay; type: cell-based, Methicillin-resistant staphylococcus aureus
Method in brief: (§1)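 Bacterial suspensions at 5×10^5 CFU/mL in MH broth were grown 24 h at 37 °C to form biofilms, then washed twice with PBS. […] Biofilms were rewashed, then given XTT plus phenazine methosulfate for 1 h in the dark at 37 °C, and A492 was read. Percentage decrease versus untreated wells; triplicate, run twice.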

[7] = tested on: E. coli (ATCC BAA-2452) biofilm; assay: Antibiofilm activity, XTT assay; type: cell-based, Escherichia coli
Method in brief: as §1

[8] = tested on: A. fumigatus (Af-293) biofilm; assay: Antibiofilm activity, XTT assay; type: cell-based, Aspergillus fumigatus
Method in brief: (§2)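 Fungal biofilms came from suspensions at 2×10^7 CFU/mL in RPMI medium grown 24 h at 35 °C, then washed twice with PBS. […] After washing, XTT with phenazine methosulfate was added for 1 h in the dark at 37 °C, and absorbance was read at 492 nm. Percentage decrease versus untreated wells; triplicate, replicated twice.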

[9] = tested on: C. albicans (ATCC 60193) biofilm; assay: Antibiofilm activity, XTT assay; type: cell-based
Method in brief: as §2

[10] = tested on: MRSA (ATCC BAA-1556); assay: Kill kinetics assay; type: cell-based, Methicillin-resistant staphylococcus aureus
[11] = tested on: E. coli (ATCC BAA-2452); assay: Kill kinetics assay; type: cell-based, Escherichia coli
[12] = tested on: A. fumigatus (Af-293); assay: Kill kinetics assay; type: cell-based, Aspergillus fumigatus; details: after 12 h
[13] = tested on: C. albicans (ATCC 60193); assay: Kill kinetics assay; type: cell-based; details: after 12 h
[14] = Calcein dye leakage assay; details: bacterial mimic liposomes; for calcein dye leakage: 5 μg/mL
Method in brief: (§3)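 Calcein-loaded LUVs were used: negatively charged ones mimic bacterial membranes and zwitterionic ones mimic mammalian membranes. They were diluted in PBS to a final lipid concentration of 40 μM and mixed 1:1 with test compound at 5, 10, 20, 30 or 50 μg/mL. Fluorescence (ex 490/em 520 nm) was read every 10 min for 100 min. Leakage was expressed relative to background and Triton X-100 lysis (100%); triplicate.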

[15] = Calcein dye leakage assay; details: mammalian mimic liposomes; after 100 min; concentration not given
Method in brief: as §3

[16] = tested on: E. coli (ATCC 25922) and E. coli (ATCC BAA-2452); assay: Resistance development study, repeated exposure; type: cell-based; details: E. coli strains; 18 exposures
[17] = tested on: Enterococcus faecalis (ATCC 29212)
[18] = tested on: Enterococcus faecalis (ATCC 51575), vancomycin resistant
[19] = tested on: Staphylococcus pneumoniae (ATCC 700677), multi-drug resistant; details: Multi-drug resistant (Penicillin, Tetracycline, and Erythromycin)
[20] = tested on: Clostridium difficile (ATCC 700057)
[21] = tested on: Clostridium difficile (NAP1/027); details: Reduced susceptibility to multiple antibiotics
[22] = tested on: Escherichia coli (ATCC BAA-2452), NDM-1
[23] = tested on: Acinetobacter baumannii (ATCC BAA1605), ciprofloxacin resistant; details: Ciprofloxacin resistant strain
[24] = tested on: Pseudomonas aeruginosa (ATCC BAA-1744), imipenem resistant; details: Imipenem resistant strain
[25] = tested on: human skin fibroblast cell (HeKa); details: 24 h, 100 μg/mL
[26] = tested on: Gram-negative bacteria; details: drug-resistant Gram-negative bacteria, range over strains
[27] = tested on: fungi; details: range over strains
[28] = in vitro; details: human, cell viability
[29] = in vitro; details: human
[30] = in vitro; details: human, cell viability; remark: listed apart in the source
[31] = in vitro; details: human, cell viability; remark: listed apart in the source
[32] = in vitro; details: human; remark: listed apart in the source

## N=C(N)NCCC[C@@H]1NC(=O)[C@H](CCCNC(=N)N)NC(=O)[C@H](CCCNC(=N)N)NC(=O)[C@H](C(c2ccccc2)c2ccccc2)NC(=O)[C@H](Cc2c[nH]c3ccccc23)NC(=O)[C@H](C(c2ccccc2)c2ccccc2)NC(=O)[C@H](CCCNC(=N)N)NC1=O [3b, c[Arg-Arg-Arg-Arg-Dip-Trp-Dip]] (cyclo(RRRR[Dip]W[Dip]))
[1]
  HC50: 230 µg/mL
[2]
  MIC CaCl2: 1.5 µg/mL (≈ 1.19 µM)
  MIC Control: 1.5 µg/mL (≈ 1.19 µM)
  MIC KCl: 3.1 µg/mL (≈ 2.47 µM)
  MIC MgCl2: 3.1 µg/mL (≈ 2.47 µM)
  MIC NH4Cl: 1.5 µg/mL (≈ 1.19 µM)
  MIC NaCl: 3.1 µg/mL (≈ 2.47 µM)
[3]; ATCC BAA-2452
  MIC NaCl: 25 µg/mL (≈ 19.9 µM)
[3]; E. coli (ATCC BAA-2452), CaCl2 2 mM
  MIC CaCl2: 12.5 µg/mL (≈ 9.94 µM)
[3]; E. coli (ATCC BAA-2452), KCl […]
  MIC KCl: 12.5 µg/mL (≈ 9.94 µM)
[3]; E. coli (ATCC BAA-2452), MH media without salt ions or serum
  MIC Control: 12.5 µg/mL
[3]; E. coli (ATCC BAA-2452), MgCl2 1 mM
  MIC MgCl2: 12.5 µg/mL (≈ 9.94 µM)
[3]; E. coli (ATCC BAA-2452), NH4Cl 6 mM
  MIC NH4Cl: 12.5 µg/mL (≈ 9.94 µM)
[4]; A. fumigatus (Af-293), MgCl2 1 mM
  MIC MgCl2: 12.5 µg/mL (≈ 9.94 µM)
[4]; A. fumigatus (Af-293), NaCl 150 mM
  MIC NaCl: 12.5 µg/mL (≈ 9.94 µM)
[4]; A. fumigatus (Af-293), fetal bovine serum 25%
  MIC FBS (25%): 12.5 µg/mL (≈ 9.94 µM)
[4]; Af-293
  MIC CaCl2: 6.2 µg/mL (≈ 4.93 µM)
  MIC Control: 6.2 µg/mL (≈ 4.93 µM)
  MIC KCl: 6.2 µg/mL (≈ 4.93 µM)
  MIC NH4Cl: 6.2 µg/mL (≈ 4.93 µM)
[5]
  MIC CaCl2: 6.2 µg/mL (≈ 4.93 µM)
  MIC Control: 3.1 µg/mL (≈ 2.47 µM)
  MIC KCl: 3.1 µg/mL (≈ 2.47 µM)
  MIC MgCl2: 3.1 µg/mL (≈ 2.47 µM)
  MIC NH4Cl: 6.2 µg/mL (≈ 4.93 µM)
  MIC NaCl: 3.1 µg/mL (≈ 2.47 µM)
[6]; at 2× the MIC
  reduction in biofilm mass: 60–65%
[6]; at MIC, vs untreated control
  reduction in biofilm mass: 40–45%
[7]; at 2× the MIC
  reduction in biofilm mass: 60–65%
[7]; at MIC
  reduction in biofilm mass: 40–45%
[8]; at 2× the MIC
  reduction in biofilm mass: 49–56%
[8]; at MIC
  reduction in biofilm mass: 31–36%
[9]; at 2× the MIC
  decrease in biofilm mass: 60–62%
[9]; at MIC
  decrease in biofilm mass: 31–39%
[10]; at 4× the MIC
  time to virtually eliminate all bacterial cells: 1 to 2 h
[10]; at MIC
  time to virtually eliminate all bacterial cells: 3 to 4 h
[11]; at 4× the MIC
  time to completely halt growth of nearly all cells: 2 h
[11]; at MIC
  time to completely halt growth of nearly all cells: 4 h
[12]; at 4× the MIC
  eradication of fungal cells: near-complete eradication
[12]; at MIC
  eradication of fungal cells: Complete eradication was not achieved
[13]; at 4× the MIC
  eradication of fungal cells: near-complete eradication
[13]; at MIC
  eradication of fungal cells: Complete eradication was not achieved
[14]; 40 min
  calcein dye leakage: approximately 20%
[14]; 60 min
  calcein dye leakage: ~60%
[14]; 50 μg/mL
  incubation time to 100% dye leakage: 60 min
[15]
  calcein dye leakage: 14.11%
[16]
  change in MIC after repeated exposure (resistance development): no signs of resistance development; also recorded: negligible changes in the MIC values
[17]
  MIC Enterococcus faecalis (ATCC 29212): 12.5 µg/mL (≈ 9.94 µM)
[18]
  MIC Enterococcus faecalis (ATCC 51575): 12.5 µg/mL (≈ 9.94 µM)
[19]
  MIC Staphylococcus pneumoniae (ATCC 700677): 12.5 µg/mL (≈ 9.94 µM)
[20]
  MIC Clostridium difficile (ATCC 700057): 12.5 µg/mL (≈ 9.94 µM)
[21]
  MIC Clostridium difficile (NAP1/027): 6.2 µg/mL (≈ 4.93 µM)
[22]
  MIC Escherichia coli (ATCC BAA-2452): 12.5 µg/mL (≈ 9.94 µM)
[23]
  MIC Acinetobacter baumannii (ATCC BAA1605): 12.5 µg/mL (≈ 9.94 µM)
[24]
  MIC Pseudomonas aeruginosa (ATCC BAA-1744): 12.5 µg/mL (≈ 9.94 µM)
[25]
  cell viability: > 60%
[26]
  MIC: 12.5 to 25 µg/mL
[27]
  MIC: 3.1 to 12.5 µg/mL
[28]
  viability at 24 h, 100 μg/mL: > 70%
[29]
  viability at 24 h, 50 μg/mL: 81 to 89%
  viability at 24 h, 100 μg/mL: > 70%
  viability at 24 h, 250 μg/mL: > 50%
[30]
  viability at 24 h, 100 μg/mL: > 70%
[31]
  viability at 24 h, 100 μg/mL: > 70%
[32]; human plasma
  remaining at 0.5 h, 75 μM: ~82.4%
  remaining at 12 h, 75 μM: ~52.3%
  remaining at 24 h, 75 μM: ~44.9%
[32]; plasma
  half-life at 75 μM: 13 h
